Results collected from several papers.
Protocols differ between the studies behind these lines.
INSR: Insulin receptor (INSR, Homo sapiens, UniProt P06213)

Structure (SMILES) | target | assay | conditions | measurement | result
O=C1NC(=O)c2cc(Nc3ccc(F)cc3)c(Nc3ccc(F)cc3)cc21 | INSR | cell-free assay | 0.5 µM | remaining signal | 98.3%
N#CC1(c2ccccn2)CCN(Cc2cc(C(=O)N3CCCC3)c(=O)n3ccccc23)CC1 | INSR | cell-free assay, competition with immobilised ligand | 1 µM | remaining binding | 88%
CNC(=O)c1cc(Oc2ccc(NC(=O)Nc3ccc(Cl)c(C(F)(F)F)c3)cc2)ccn1 | INSR | enzyme activity, inhibitor | 0.3 µM | inhibition | 3%
CNCc1ccc(-c2cc(-c3nc(-c4ccc(S(=O)(=O)C(C)C)cc4)cnc3N)on2)cc1 | INSR | enzyme activity, inhibitor | 0.4 µM | inhibition | 0%
CCCS(=O)(=O)Nc1ccc(F)c(C(=O)c2c[nH]c3ncc(-c4ccc(Cl)cc4)cc23)c1F | INSR | enzyme activity, inhibitor | 1 µM | inhibition | < 10%
CSc1nc(C)c(-c2ccnc(Nc3ccc(N4CCOCC4)cc3)c2)[nH]1 | INSR | cell-free assay, inhibitor | 10 µM | inhibition | -1.8%
COc1cc2ncnc(Nc3ccc(Oc4ccccc4)cc3C)c2cc1OC | INSR | enzyme activity, inhibitor | 1 µM | inhibition | -1%
CCC(=N\O)/C(C)=C/c1ccc(F)cc1 | INSR | cell-free assay, competition with immobilised ligand | 1 µM | remaining binding | 100%
Cc1cc(NC(=O)c2cccc3cc(-c4cccc5[nH]nc(N)c45)ccc23)ccc1F | INSR | enzyme activity, inhibitor | 0.1 µM | activity vs control | 107%
Cc1ccc(NC(=O)c2ccc(C)c(C(F)(F)F)c2)cc1C#Cc1nn(C2CCC(O)CC2)c2ncnc(N)c12 (stereo not drawn) | INSR | cell-free assay | 10 µM | remaining signal | 97%
O=C(CSc1nc2nccnc2c(=O)n1CCc1ccccc1)Nc1nccs1 | INSR | enzyme activity, inhibitor | 10 µM | inhibition | 5%
COc1cc2c(Nc3ccc(Br)cc3F)ncnc2cc1OCC1CCN(C)CC1 | INSR | cell-free assay | 0.5 µM | remaining signal | 102%
CC(C)c1ccc(NC(=O)c2cccs2)c(-c2nc3ccccc3[nH]c2=O)c1 | INSR | enzyme activity, inhibitor | 1 µM | activity vs control | 91%
Cc1ccc(C(=O)NCc2ccsc2)cc1C#Cc1cn(C(C)C)c2ncnc(N)c12 | Insulin receptor, phosphorylated (INSR, Homo sapiens, UniProt P06213) | enzyme activity, inhibitor | 1 µM | activity vs control | 95%
C[C@H](NC(=O)c1cnc2n1[C@](C)(Cc1ccc(C#N)cc1)C(=O)N2c1cc(Cl)c(F)c(Cl)c1)C(=O)NC1(c2ccccn2)CC1 | INSR | cell-free assay, competition with immobilised ligand | 1 µM | remaining binding | 100%
Cc1ccc(Nc2nccc(N(C)c3ccc4c(C)n(C)nc4c3)n2)cc1S(N)(=O)=O | INSR | enzyme activity, inhibitor | 10 µM | inhibition | 27%
CSc1cccnc1N1CCN(Cc2nc3ccccc3[nH]2)CC1 | INSR | cell-free assay, competition with immobilised ligand | 1 µM | remaining binding | 85%
COc1cc(/C=C/C(=O)CC(=O)/C=C/c2ccc(O)c(OC)c2)ccc1O | INSR | enzyme activity, inhibitor | 1 µM | activity vs control | 46%
CC(C)(O)c1cncc(-c2nc3ccc(F)cc3n2C2CC2)c1 | INSR | cell-free assay, competition with immobilised ligand | 1 µM | remaining binding | 100%
O=C1Nc2ccc(Cl)cc2C1=Cc1cc(Cl)c(O)c(Cl)c1 | INSR | cell-free assay | 0.5 µM | remaining signal | 99.2%
O=C(NS(=O)(=O)c1ccc(NCC2CCOCC2)c([N+](=O)[O-])c1)c1ccc(N2CCN(Cc3ccc(C(F)(F)F)cc3-c3ccc(Cl)cc3)CC2)cc1Oc1cnc2[nH]ccc2c1 | INSR | cell-free assay, competition with immobilised ligand | 1 µM | remaining binding | 89%
CN(C)C1CCN(CC#Cc2nn(C3CCCC3)c3nc(NCc4ccccc4)ncc23)C1 (stereo not drawn) | INSR | enzyme activity, inhibitor, FRET | 1 µM | inhibition | 8%
O=C(O)[C@H]1[C@H](Cn2nnc3ccccc3c2=O)CC[C@@H]1C(=O)c1ccc(OCCC2CCOCC2)cc1 | INSR | cell-free assay, competition with immobilised ligand | 1 µM | remaining binding | 78%
CN1CC(Oc2cnc(C#N)cc2-c2ccn3nc(NC(=O)C4CC4)cc3c2)C1 | INSR | enzyme activity, inhibitor | 1 µM | inhibition | -2%
